In brackets after ≈: the same amount, converted by molar mass.
What was measured:
[1] = target: T1, Enoyl-[acyl-carrier-protein] reductase [NADPH] FabI (Staphylococcus aureus, UniProt Q6GI75); test: Inhibition of Staphylococcus aureus FabI-mediated reduction of enoyl-ACP preincubated for 30 mins measured after 2 hrs by spectrophotometry
T1 sequence (Q6GI75 whole entry): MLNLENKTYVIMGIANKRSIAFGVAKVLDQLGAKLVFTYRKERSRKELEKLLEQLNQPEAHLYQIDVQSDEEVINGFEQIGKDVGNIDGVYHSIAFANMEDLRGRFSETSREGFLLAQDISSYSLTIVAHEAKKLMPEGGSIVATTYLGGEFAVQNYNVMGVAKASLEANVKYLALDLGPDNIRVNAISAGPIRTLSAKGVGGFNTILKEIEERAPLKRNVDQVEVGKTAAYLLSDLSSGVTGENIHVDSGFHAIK

Staphylococcus aureus [2] = test: Antibacterial activity against methicillin-sensitive Staphylococcus aureus ATCC 29213 after 16 to 20 hrs by broth microdilution method; format: functional
In short: (§1)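 Broth microdilution in MHB, serial two-fold compound dilutions; final inoculum 5 × 10⁵ CFU/mL; broth, compound and organism controls in duplicate; S. aureus ATCC 29213 as quality control strain; incubation 35 °C, 16–20 h, ambient air; growth read by unaided eye with viewing device, end point set against no-antibiotic control wells.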

[3] = target: T2, Enoyl-[acyl-carrier-protein] reductase [NADPH] FabI (Staphylococcus aureus) (UniProt Q6GI75); test: Inhibition of Staphylococcus aureus FabI-mediated reduction of enoyl-ACP preincubated at 1 uM for 30 mins measured after 2 hrs by spectrophotometry
T2 sequence (whole entry): T1 sequence (Q6GI75 whole entry)
In short: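 Spectrophotometric FabI assay in 100 mM sodium ADA buffer, pH 6.5. Enzyme (2400 ng/assay) preincubated 30 min with NADH and compound. Reaction started with crotonoyl CoA. After 2 h at room temperature, NADH oxidation read as the fall in absorbance at 340 nm.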

Staphylococcus aureus [4] = test: Antibacterial activity against methicillin-resistant Staphylococcus aureus ATCC 33591 after 16 to 20 hrs by broth microdilution method; format: functional; in short: as §1
[5] = system: Staphylococcus epidermidis; test: Antibacterial activity against methicillin-resistant Staphylococcus epidermidis AUCC 704 after 16 to 20 hrs by broth microdilution method; format: functional; in short: as §1
[6] = Tmax in Swiss albino CD-1 mouse at 10 mg/kg, po administered as single dose; format: ADME, organism-based; parameters: dose 10 mg/kg, route oral; conditions: in vivo
In short: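 Oral gavage, 10 mg/kg single dose, given as a suspension in 0.25% Tween 80 with 0.225% sodium carboxymethyl cellulose. Blood drawn from the retro-orbital plexus into EDTA at set times (sparse sampling, n = 3 per time point). Plasma stored at −20 °C and assayed by LC-MS/MS. Parameters from non-compartmental analysis.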

[7] = Metabolic stability in mouse liver mirosomes assessed as compound remaining at 1 uM after 15 mins by LC-MS/MS analysis; format: ADME, tissue-based; conditions: liver microsomes, read-out: Stability
In short: (§2)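 Compound tested at 1 µM in mouse liver microsomes (0.3 mg/mL protein) with 1 mM NADPH in KH₂PO₄ buffer, pH 7.4, at 37 °C. Reactions stopped at 0, 15 and 60 min with acetonitrile containing carbamazepine internal standard. Samples centrifuged and the supernatant analysed by LC-MS/MS.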

[8] = Metabolic stability in mouse liver mirosomes assessed as compound remaining at 1 uM after 60 mins by LC-MS/MS analysis; format: ADME, tissue-based; conditions: liver microsomes, read-out: Stability; in short: as §2

O=C1CCc2cc(/C=C/C(=O)N3CC(c4ccccc4)C3)cnc2N1
IC50 [1]: 488 nM
MIC (Staphylococcus aureus [2]): 1 µg/mL (≈ 3 µM)
inhibition [3]: 80%
MIC (Staphylococcus aureus [4]): 2 µg/mL (≈ 6 µM)
MIC [5]: 2 µg/mL (≈ 6 µM)

O=C1CCc2cc(/C=C/C(=O)N3CC(Oc4ccccc4)C3)cnc2N1
MIC (Staphylococcus aureus [2]): 4 µg/mL (≈ 11.4 µM)
inhibition [3]: 35%
MIC (Staphylococcus aureus [4]): 4 µg/mL (≈ 11.4 µM)
MIC [5]: 16 µg/mL (≈ 45.8 µM)

O=C1CCc2cc(/C=C/C(=O)N3CC(Cc4nc5ccccc5s4)C3)cnc2N1
MIC (Staphylococcus aureus [2]): 2 µg/mL (≈ 4.94 µM)
inhibition [3]: 41%
MIC (Staphylococcus aureus [4]): 4 µg/mL (≈ 9.89 µM)
MIC [5]: 2 µg/mL (≈ 4.94 µM)

Cc1cccc(OCC2CN(C(=O)/C=C/c3cnc4c(c3)CCC(=O)N4)C2)c1
MIC (Staphylococcus aureus [2]): 2 µg/mL (≈ 5.3 µM)
inhibition [3]: 47%
MIC (Staphylococcus aureus [4]): 2 µg/mL (≈ 5.3 µM)
MIC [5]: 2 µg/mL (≈ 5.3 µM)

O=C1CCc2cc(/C=C/C(=O)N3CCC3)cnc2N1
MIC (Staphylococcus aureus [2]): > 32 µg/mL
inhibition [3]: 15%
MIC (Staphylococcus aureus [4]): > 32 µg/mL
MIC [5]: > 32 µg/mL

O=C1CCc2cc(/C=C/C(=O)N3CC(Oc4nc5ccccc5s4)C3)cnc2N1
MIC (Staphylococcus aureus [2]): > 32 µg/mL
inhibition [3]: 16%
MIC (Staphylococcus aureus [4]): > 32 µg/mL
MIC [5]: > 32 µg/mL

Cc1c(C2CN(C(=O)/C=C/c3cnc4c(c3)NCCC(=O)N4)C2)oc2ccccc12
IC50 [1]: 316 nM
MIC (Staphylococcus aureus [2]): 0.25 µg/mL (≈ 0.621 µM)
inhibition [3]: 92%
MIC (Staphylococcus aureus [4]): 0.5 µg/mL (≈ 1.24 µM)
MIC [5]: 1 µg/mL (≈ 2.48 µM)

Cc1ccc(OCC2CN(C(=O)/C=C/c3cnc4c(c3)CCC(=O)N4)C2)cc1
IC50 [1]: 921 nM
MIC (Staphylococcus aureus [2]): 1 µg/mL (≈ 2.65 µM)
inhibition [3]: 67%
MIC (Staphylococcus aureus [4]): 1 µg/mL (≈ 2.65 µM)
MIC [5]: 2 µg/mL (≈ 5.3 µM)

O=C1CCc2cc(/C=C/C(=O)N3CC(COc4cccc(F)c4)C3)cnc2N1
IC50 [1]: 438 nM
MIC (Staphylococcus aureus [2]): 1 µg/mL (≈ 2.62 µM)
inhibition [3]: 89%
MIC (Staphylococcus aureus [4]): 2 µg/mL (≈ 5.24 µM)
MIC [5]: 2 µg/mL (≈ 5.24 µM)

CC(=O)Nc1ccc(/C=C/C(=O)N2CC(c3oc4ccccc4c3C)C2)cn1
IC50 [1]: 161 nM
MIC (Staphylococcus aureus [2]): 1 µg/mL (≈ 2.66 µM)
inhibition [3]: 97%
MIC (Staphylococcus aureus [4]): 1 µg/mL (≈ 2.66 µM)
MIC [5]: 8 µg/mL (≈ 21.3 µM)

O=C1CCc2cc(/C=C/C(=O)N3CC(c4nc5ccccc5s4)C3)cnc2N1
IC50 [1]: 373 nM
MIC (Staphylococcus aureus [2]): 0.25 µg/mL (≈ 0.64 µM)
inhibition [3]: 83%
MIC (Staphylococcus aureus [4]): 0.25 µg/mL (≈ 0.64 µM)
Tmax [6]: 2 h
MIC [5]: 1 µg/mL (≈ 2.56 µM)

Cc1c(C2CN(C(=O)/C=C/c3cnc4c(c3)CCC(=O)N4)C2)oc2ccc(Cl)cc12
IC50 [1]: 204 nM
MIC (Staphylococcus aureus [2]): 0.25 µg/mL (≈ 0.593 µM)
inhibition [3]: 82%
MIC (Staphylococcus aureus [4]): 0.25 µg/mL (≈ 0.593 µM)
Tmax [6]: 1 h
MIC [5]: 0.5 µg/mL (≈ 1.19 µM)

Cc1ccccc1OCC1CN(C(=O)/C=C/c2cnc3c(c2)CCC(=O)N3)C1
IC50 [1]: 177 nM
MIC (Staphylococcus aureus [2]): 0.25 µg/mL (≈ 0.662 µM)
inhibition [3]: 80%
MIC (Staphylococcus aureus [4]): 0.5 µg/mL (≈ 1.32 µM)
Tmax [6]: 2 h
MIC [5]: 1 µg/mL (≈ 2.65 µM)

O=C1CCc2cc(/C=C/C(=O)N3CC(COc4ccccc4)C3)cnc2N1
IC50 [1]: 265 nM
MIC (Staphylococcus aureus [2]): 0.25 µg/mL (≈ 0.688 µM)
inhibition [3]: 81%
MIC (Staphylococcus aureus [4]): 0.25 µg/mL (≈ 0.688 µM)
MIC [5]: 1 µg/mL (≈ 2.75 µM)

Cc1cc(C2CN(C(=O)/C=C/c3cnc4c(c3)CCC(=O)N4)C2)nc2ccccc12
IC50 [1]: 242 nM
MIC (Staphylococcus aureus [2]): 32 µg/mL (≈ 80.3 µM)
inhibition [3]: 84%
MIC (Staphylococcus aureus [4]): > 32 µg/mL
MIC [5]: > 32 µg/mL

O=C1CCc2cc(/C=C/C(=O)N3CC(c4ccccn4)C3)cnc2N1
IC50 [1]: 242 nM
MIC (Staphylococcus aureus [2]): 4 µg/mL (≈ 12 µM)
inhibition [3]: 87%
MIC (Staphylococcus aureus [4]): 8 µg/mL (≈ 23.9 µM)
MIC [5]: 16 µg/mL (≈ 47.8 µM)

Cc1c(C2CN(C(=O)/C=C/c3ccc(NC(=O)Cn4ccnn4)nc3)C2)oc2ccccc12
IC50 [1]: 843 nM
MIC (Staphylococcus aureus [2]): > 32 µg/mL
inhibition [3]: 66%
MIC (Staphylococcus aureus [4]): > 32 µg/mL
MIC [5]: > 32 µg/mL

Cc1c(C2CN(C(=O)/C=C/c3cnc4c(c3)CN(C)CC(=O)N4)C2)oc2ccccc12
remaining at 0.25 h, 1 µM [7]: 25.6%
IC50 [1]: 112 nM
MIC (Staphylococcus aureus [2]): 0.25 µg/mL (≈ 0.6 µM)
inhibition [3]: 99%
MIC (Staphylococcus aureus [4]): 0.25 µg/mL (≈ 0.6 µM)
MIC [5]: 0.5 µg/mL (≈ 1.2 µM)
remaining at 1 h, 1 µM [8]: 6.6%

O=C1CCc2cc(/C=C/C(=O)N3CC(COc4ccc(F)cc4)C3)cnc2N1
IC50 [1]: 316 nM
MIC (Staphylococcus aureus [2]): 0.25 µg/mL (≈ 0.655 µM)
inhibition [3]: 92%
MIC (Staphylococcus aureus [4]): 0.5 µg/mL (≈ 1.31 µM)
Tmax [6]: 2 h
MIC [5]: 1 µg/mL (≈ 2.62 µM)

COc1ccc2oc(C3CN(C(=O)/C=C/c4cnc5c(c4)CCC(=O)N5)C3)c(C)c2c1
MIC (Staphylococcus aureus [2]): 0.5 µg/mL (≈ 1.2 µM)
MIC (Staphylococcus aureus [4]): 1 µg/mL (≈ 2.4 µM)
MIC [5]: 2 µg/mL (≈ 4.79 µM)

O=C1CCc2cc(/C=C/C(=O)N3CC(OCc4ccccc4)C3)cnc2N1
IC50 [1]: 376 nM
MIC (Staphylococcus aureus [2]): 1 µg/mL (≈ 2.75 µM)
inhibition [3]: 69%
MIC (Staphylococcus aureus [4]): 2 µg/mL (≈ 5.5 µM)
MIC [5]: 2 µg/mL (≈ 5.5 µM)

Cc1c(C2CN(C(=O)/C=C/c3cnc4c(c3)CN(CCN3CCOCC3)C(=O)N4)C2)oc2ccccc12
IC50 [1]: 58 nM
MIC (Staphylococcus aureus [2]): 1 µg/mL (≈ 1.99 µM)
inhibition [3]: 105%
MIC (Staphylococcus aureus [4]): 1 µg/mL (≈ 1.99 µM)
MIC [5]: 2 µg/mL (≈ 3.99 µM)

O=C1CCc2cc(/C=C/C(=O)N3CC(COc4ccc5ccccc5c4)C3)cnc2N1
IC50 [1]: 1410 nM
MIC (Staphylococcus aureus [2]): 4 µg/mL (≈ 9.67 µM)
inhibition [3]: 68%
MIC (Staphylococcus aureus [4]): 4 µg/mL (≈ 9.67 µM)
MIC [5]: > 32 µg/mL

Cc1c(C2CN(C(=O)/C=C/c3cnc4c(c3)CCC(=O)N4)C2)sc2ccccc12
IC50 [1]: 709 nM
MIC (Staphylococcus aureus [2]): 0.125 µg/mL (≈ 0.31 µM)
inhibition [3]: 89%
MIC (Staphylococcus aureus [4]): 0.25 µg/mL (≈ 0.62 µM)
Tmax [6]: 4 h
MIC [5]: 2 µg/mL (≈ 4.96 µM)

O=C1CCc2cc(/C=C/C(=O)N3CC(COc4ccccc4F)C3)cnc2N1
IC50 [1]: 378 nM
MIC (Staphylococcus aureus [2]): 1 µg/mL (≈ 2.62 µM)
inhibition [3]: 99%
MIC (Staphylococcus aureus [4]): 1 µg/mL (≈ 2.62 µM)
MIC [5]: 2 µg/mL (≈ 5.24 µM)

Cc1c(C2CN(C(=O)/C=C/c3cnc4c(c3)CN(CCN3CCOCC3)CC(=O)N4)C2)oc2ccccc12
IC50 [1]: 289 nM
MIC (Staphylococcus aureus [2]): 1 µg/mL (≈ 1.94 µM)
inhibition [3]: 100%
MIC (Staphylococcus aureus [4]): 1 µg/mL (≈ 1.94 µM)
MIC [5]: 2 µg/mL (≈ 3.88 µM)

From ChEMBL document CHEMBL3352330, “Discovery of azetidine based ene-amides as potent bacterial enoyl ACP reductase (FabI) inhibitors” (Eur J Med Chem, 2014)
